Measurements taken from ChEMBL document CHEMBL1649109, “Antiparasitic activities and toxicities of individual enantiomers of the 8-aminoquinoline 8-[(4-amino-1-methylbutyl)amino]-6-methoxy-4-methyl-5-[3,4-dichlorophenoxy]quinoline succinate” (Antimicrob Agents Chemother, 2008).
The source made the active and inactive calls. The rule behind the calls is not given here.

Key:
Leishmania donovani [1] = experiment: Antileishmanial activity against Leishmania donovani HU3 infected in mouse assessed as inhibition of parasites in liver at 100 mg/kg/day, po treated for 5 days administered 7 days postinfection measured after 14 days; type: functional
Summary of the method: (§1)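 L. donovani HU3 amastigotes, 1 × 10^7 given IV to mice. From day 7 post-infection, dosed orally once daily for 5 days in 0.25% methylcellulose-10% ethanol; reference stibogluconate given SC. Mice killed at day 14 post-infection. Parasite burden counted on liver impression smears against untreated controls. ED50 from linear regression, with 95% confidence limits.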

Plasmodium berghei [2] = experiment: Antimalarial activity Plasmodium berghei KBG-173 infected in Swiss(CD-1) mouse assessed as mean survival time at 2 mg/kg, po pretreated 2 days before infection; type: functional
Summary of the method: (§2)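 CD-1 mice, 5 weeks old, male or female, groups of five, infected with 5 × 10^4 P. berghei KBG-173 parasitized erythrocytes. One 2 mg/kg oral dose given on a single day, from day −3 to +2 relative to inoculation. Controls untreated. Read-out is increase in mean survival time over controls and number alive at day +30.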

Plasmodium berghei [3] = experiment: Antimalarial activity Plasmodium berghei KBG-173 infected in Swiss(CD-1) mouse assessed as mean survival time at 2 mg/kg, po pretreated 3 days before infection; type: functional; summary of the method: as §2
Plasmodium berghei [4] = experiment: Antimalarial activity Plasmodium berghei KBG-173 infected in Swiss(CD-1) mouse assessed as survival at 2 mg/kg, po treated 2 day postinfection measured on day 30; type: functional, organism-based; set-up: dose 2 mg/kg; summary of the method: as §2
Plasmodium berghei [5] = experiment: Antimalarial activity Plasmodium berghei KBG-173 infected in Swiss(CD-1) mouse assessed as survival at 2 mg/kg, po treated 1 day postinfection measured on day 30; type: functional, organism-based; set-up: dose 2 mg/kg; summary of the method: as §2
Plasmodium berghei [6] = experiment: Antimalarial activity Plasmodium berghei KBG-173 infected in Swiss(CD-1) mouse assessed as survival at 2 mg/kg, po treated at day of infection measured on day 30; type: functional, organism-based; set-up: dose 2 mg/kg; summary of the method: as §2
Plasmodium berghei [7] = experiment: Antimalarial activity against Plasmodium berghei KBG-173 infected in Swiss(CD-1) mouse assessed as reduction in parasitemia at 4 mg/kg/day, po treated for 3 days measured on day 6; type: functional; set-up: scale not given: the % may be the effect or the level left
Summary of the method: (§3)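 CD-1 mice, 5 weeks old, male or female, groups of five, infected with 5 × 10^4 P. berghei KBG-173 parasitized erythrocytes. Drug in 0.5% hydroxyethylcellulose/0.1% Tween 80, given orally once daily on days 3, 4 and 5 post-infection. Parasitemia from blood films on day +6. Read-out also includes increase in mean survival time over controls and survivors at day +34.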

Plasmodium berghei [8] = experiment: Antimalarial activity against Plasmodium berghei KBG-173 infected in Swiss(CD-1) mouse assessed as mean survival time at 0.25 mg/kg/day, po treated for 3 days; type: functional; summary of the method: as §3
Plasmodium berghei [9] = experiment: Antimalarial activity against Plasmodium berghei KBG-173 infected in Swiss(CD-1) mouse assessed as mean survival time at 1 mg/kg/day, po treated for 3 days; type: functional; summary of the method: as §3
Plasmodium berghei [10] = experiment: Antimalarial activity against Plasmodium berghei KBG-173 infected in Swiss(CD-1) mouse assessed as survival at 4 mg/kg/day, po treated for 3 days measured on day 34; type: functional, organism-based; summary of the method: as §3
Pneumocystis carinii [11] = experiment: Antimicrobial activity against Pneumocystis carinii infected BALB/c mouse at 5 mg/kg/day, po after 21 days administered 4 weeks postinfection by Giemsa staining method; type: functional, organism-based
Summary of the method: (§4)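 Female BALB/c mice, 6-8 weeks, immunosuppressed with dexamethasone […] in drinking water, then inoculated transtracheally with 10^6 P. carinii. From 4 weeks post-inoculation, drug given in drinking water for 3 weeks, 10 mice/group, intake monitored. Lung impression smears stained with Giemsa or methenamine silver, read blinded. Graded 0-5 on a log scale; group mean ± SE.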

Pneumocystis carinii [12] = experiment: Antimicrobial activity against Pneumocystis carinii infected BALB/c mouse at 1 mg/kg/day, po after 21 days administered 4 weeks postinfection by Giemsa staining method; type: functional, organism-based; summary of the method: as §4
Pneumocystis carinii [13] = experiment: Antimicrobial activity against Pneumocystis carinii infected BALB/c mouse at 0.5 mg/kg/day, po after 21 days administered 4 weeks postinfection by Giemsa staining method; type: functional, organism-based; summary of the method: as §4
Pneumocystis carinii [14] = experiment: Antimicrobial activity against Pneumocystis carinii infected BALB/c mouse at 0.25 mg/kg/day, po after 21 days administered 4 weeks postinfection by Giemsa staining method; type: functional, organism-based; summary of the method: as §4
Pneumocystis carinii [15] = experiment: Antimicrobial activity against Pneumocystis carinii infected BALB/c mouse at 5 mg/kg/day, po after 21 days administered 4 weeks postinfection by methenamine silver nitrate staining method; type: functional, organism-based; summary of the method: as §4
Pneumocystis carinii [16] = experiment: Antimicrobial activity against Pneumocystis carinii infected BALB/c mouse at 1 mg/kg/day, po after 21 days administered 4 weeks postinfection by methenamine silver nitrate staining method; type: functional, organism-based; summary of the method: as §4
Pneumocystis carinii [17] = experiment: Antimicrobial activity against Pneumocystis carinii infected BALB/c mouse at 0.5 mg/kg/day, po after 21 days administered 4 weeks postinfection by methenamine silver nitrate staining method; type: functional, organism-based; summary of the method: as §4
Pneumocystis carinii [18] = experiment: Antimicrobial activity against Pneumocystis carinii infected BALB/c mouse at 0.25 mg/kg/day, po after 21 days administered 4 weeks postinfection by methenamine silver nitrate staining method; type: functional, organism-based; summary of the method: as §4
Pneumocystis carinii [19] = experiment: Antimicrobial activity against Pneumocystis carinii infected BALB/c mouse at 0.1 mg/kg/day, po after 21 days administered 4 weeks postinfection by Giemsa staining method; type: functional, organism-based
Leishmania donovani [20] = experiment: Antileishmanial activity against Leishmania donovani HU3 infected in mouse; type: functional; summary of the method: as §1
Canis familiaris = experiment: Toxicity in Beagle dog assessed as increase in methemoglobin level at 0.64 mg/kg/day, po; type: organism-based, Canis lupus familiaris; set-up: route oral; conditions: in vivo
Summary of the method: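 Beagle dogs, one male and one female per enantiomer, given 0.64 mg/kg/day (0.5 mg/kg base) orally for 4 days. After a 5-week washout the same dogs received 1.91 mg/kg/day for 4 days. Methemoglobin sampled from days −6 to 36. Each dog's values are mean of duplicate determinations.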

Plasmodium berghei [21] = experiment: Antimalarial activity Plasmodium berghei KBG-173 infected in Swiss(CD-1) mouse assessed as survival at 2 mg/kg, po pretreated 1 day before infection measured on day 30; type: functional, organism-based; set-up: dose 2 mg/kg; summary of the method: as §2
Leishmania donovani [22] = experiment: Antileishmanial activity against Leishmania donovani HU3 infected in mouse assessed as inhibition of parasites in liver at 10 mg/kg/day, po treated for 5 days administered 7 days postinfection measured after 14 days post-infection; type: functional; summary of the method: as §1
Leishmania donovani [23] = experiment: Antileishmanial activity against Leishmania donovani HU3 infected in mouse assessed as inhibition of parasites in liver at 5 mg/kg/day, po treated for 5 days administered 7 days postinfection measured after 14 days post-infection; type: functional; summary of the method: as §1
Leishmania donovani [24] = experiment: Antileishmanial activity against Leishmania donovani HU3 infected in mouse assessed as inhibition of parasites in liver at 0.4 mg/kg/day, po treated for 5 days administered 7 days postinfection measured after 14 days post-infection; type: functional; summary of the method: as §1
Plasmodium berghei [25] = experiment: Antimalarial activity against Plasmodium berghei KBG-173 infected in Swiss(CD-1) mouse assessed as parasitemia at 1 mg/kg/day, po treated for 3 days measured on day 6
Plasmodium berghei [26] = experiment: Antimalarial activity against Plasmodium berghei KBG-173 infected in Swiss(CD-1) mouse assessed as parasitemia at 0.25 mg/kg/day, po treated for 3 days measured on day 6

SMILES: COc1cc(N[C@H](C)CCCN)c2nccc(C)c2c1Oc1ccc(Cl)c(Cl)c1.O=C(O)CCC(=O)O
- inhibition in vivo at 100 mg/kg/day (Leishmania donovani [1]): 99.8%
- MST (Plasmodium berghei [2]): 8.4 days
- MST (Plasmodium berghei [3]): 4.6 days
- Activity (Plasmodium berghei [4]): inactive
- Activity (Plasmodium berghei [5]): inactive
- Activity (Plasmodium berghei [6]): inactive
- Activity (Plasmodium berghei [7]): 0%
- MST (Plasmodium berghei [8]): 11.6 days
- MST (Plasmodium berghei [9]): 20.5 days
- Activity (Plasmodium berghei [10]): inactive
- Activity (Pneumocystis carinii [11]): Active
- Activity (Pneumocystis carinii [12]): Active
- Activity (Pneumocystis carinii [13]): Active
- Activity (Pneumocystis carinii [14]): Active
- Activity (Pneumocystis carinii [15]): Active
- Activity (Pneumocystis carinii [16]): Active
- Activity (Pneumocystis carinii [17]): Active
- Activity (Pneumocystis carinii [18]): Active
- Activity (Pneumocystis carinii [19]): Active
- ED90 (Leishmania donovani [20]): 3.61 mg/kg
- ED50 (Leishmania donovani [20]; Leishmania donovani, HU3): 1.28 mg/kg
- Activity (Canis familiaris): Toxic
- Activity (Plasmodium berghei [21]): inactive
- inhibition in vivo at 10 mg/kg/day (Leishmania donovani [22]): 99.3%
- inhibition in vivo at 5 mg/kg/day (Leishmania donovani [23]): 98%
- inhibition in vivo at 0.4 mg/kg/day (Leishmania donovani [24]): 61.5%
- Activity (Plasmodium berghei [25]): 0%
- Activity (Plasmodium berghei [26]): 0.2%
